From ChEMBL document CHEMBL4610035, “Synthesis and biological evaluation of novel 3-benzylcoumarin-imidazolium salts” (Bioorg Med Chem Lett, 2020) come the findings set out here.

pIC50: −log10 of the molar value.

The pIC50 is the negative decadic logarithm of the IC50, by convention in mol/L.

One test concerns A549. The experiment in a line: Antiproliferative activity against human A549 cells assessed as growth inhibition incubated up to 4 days by MTS assay. To be noted: A549, 96 h. It is filed as functional, cell-based. A digest of the protocol:
(§1)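 Five human tumour cell lines were assayed by MTS. IC50 is the compound concentration that cuts optical density of treated cells by 50% relative to untreated cells. Mean of three independent determinations.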

For the next test, the system named is SMMC-7721. As to the kind of experiment: Antiproliferative activity against human SMMC7721 cells assessed as growth inhibition incubated up to 4 days by MTS assay. It is filed as functional, cell-based. The note with it: SMMC-7721, 96 h. A digest of the protocol:
as §1

In test [1] the test system is SW480. The experiment in a line: Antiproliferative activity against human SW480 cells assessed as growth inhibition incubated up to 4 days by MTS assay. To be noted: SW480, 96 h. In kind it is functional, cell-based. A digest of the protocol: as §1
A general note: Tetrazolium assays rely on reduction of a dye to a coloured formazan, in cell work by metabolically active cells.

For test [2], the system named is MCF7. The experiment in a line: Antiproliferative activity against human MCF7 cells assessed as growth inhibition incubated up to 4 days by MTS assay. It is filed as functional, cell-based. To be noted: MCF7, 96 h. The procedure, abridged: as §1
The next test concerns HL-60. As to the kind of experiment: Antiproliferative activity against human HL60 cells assessed as growth inhibition incubated up to 4 days by MTS assay. It is filed as functional, cell-based. The note with it: HL-60, 96 h. The procedure, abridged:
as §1

Test [3] relates to SW480. As to the kind of experiment: Potency index, ratio of cisplatin IC50 to compound IC50 for antiproliferative activity against human SW480 cells assessed as growth inhibition. It is filed as functional.
For test [4], the system named is MCF7. The experiment in a line: Potency index, ratio of cisplatin IC50 to compound IC50 for antiproliferative activity against human MCF7 cells assessed as growth inhibition. In kind it is functional.

`Cc1n(C(c2ccccc2)c2cc3ccccc3oc2=O)c2ccccc2[n+]1CC(=O)c1ccc(-c2ccccc2)cc1` (stereo not given): the pIC50 in the test on A549 was 5.29; with SMMC-7721, 5.30; in the test with SW480 [1], 5.54; with MCF7 [2] it was 5.54; in the test with HL-60, 5.56.

As to `COc1ccc(C(=O)C[n+]2cn(C(c3ccccc3)c3cc4ccccc4oc3=O)c3ccccc32)cc1` (stereo not given), the pIC50 is < 4.70 in the test on A549; 5.05 in the test with SMMC-7721; 5.32 in the test on SW480 [1]; 5.76 in the test with MCF7 [2]; 5.15 with HL-60.

`Cc1n(C(c2ccccc2)c2cc3ccccc3oc2=O)c2ccccc2[n+]1CC(=O)c1ccccc1` (stereo not given): the pIC50 in the test with A549, in the test on SMMC-7721, with SW480 [1], with MCF7 [2] and with HL-60 was < 4.70 throughout.

With `Cc1cc2c(cc1C)[n+](CC(=O)c1ccc(Br)cc1)cn2C(c1ccccc1)c1cc2ccccc2oc1=O.[Br-]` (stereo not given), in the test on SW480 [3], the “Ratio IC50” value is 40. The pIC50 was 5.31 in the test on A549; 5.38 in the test with SMMC-7721; 6.70 in the test with SW480 [1]; 5.64 in the test with MCF7 [2]; 5.61 in the test on HL-60.

Consider `O=C(C[n+]1cn(C(c2ccccc2)c2cc3ccccc3oc2=O)c2ccccc21)c1ccccc1` (stereo not given), for which the pIC50 with A549 is < 4.70; in the test on SMMC-7721, < 4.70; in the test on SW480 [1], 5.20; in the test with MCF7 [2], 5.29; in the test on HL-60 it was 4.73.

Regarding `O=C(C[n+]1ccn(C(c2ccccc2)c2cc3ccccc3oc2=O)c1)c1ccc(Br)cc1` (stereo not given), the pIC50 in the test on A549, with SMMC-7721, in the test on SW480 [1], in the test on MCF7 [2] and in the test with HL-60 was < 4.70 each time.

`Cc1cc2c(cc1C)[n+](CC(=O)c1ccc(-c3ccccc3)cc1)cn2C(c1ccccc1)c1cc2ccccc2oc1=O` (stereo not given): the pIC50 was 5.67 in the test with A549; 5.72 with SMMC-7721; 5.10 in the test on SW480 [1]; 5.78 in the test on MCF7 [2]; 5.68 with HL-60.

In the case of `O=C(C[n+]1ccn(C(c2ccccc2)c2cc3ccccc3oc2=O)c1)c1ccccc1` (stereo not given), the pIC50 with A549, with SMMC-7721, with SW480 [1], in the test with MCF7 [2] and in the test with HL-60 was < 4.70 each time.

On to `O=C(C[n+]1ccn(C(c2ccccc2)c2cc3ccccc3oc2=O)c1)c1ccc(C(F)(F)F)cc1` (stereo not given), for which the pIC50 with A549, in the test with SMMC-7721, in the test with SW480 [1], in the test on MCF7 [2] and in the test with HL-60 was < 4.70 throughout.

Consider `Cc1nc2ccccc2n1C(c1ccccc1)c1cc2ccccc2oc1=O` (stereo not given), for which the pIC50 in the test with A549, with SMMC-7721, in the test with SW480 [1], in the test on MCF7 [2] and in the test with HL-60 was < 4.70 throughout.

For the compound `Cc1n(C(c2ccccc2)c2cc3ccccc3oc2=O)c2ccccc2[n+]1CC(=O)c1ccc(C(F)(F)F)cc1` (stereo not given), the pIC50 is < 4.70 in the test on A549; < 4.70 in the test with SMMC-7721; 5.04 with SW480 [1]; 5.09 in the test with MCF7 [2]; 5.11 with HL-60.

In the case of `O=C(C[n+]1ccn(C(c2ccccc2)c2cc3ccccc3oc2=O)c1)c1ccc(-c2ccccc2)cc1` (stereo not given), the pIC50 with A549 was < 4.70; with SMMC-7721, < 4.70; with SW480 [1], < 4.70; in the test with MCF7 [2] it was 4.90; with HL-60, 5.28.

Turning to `Cc1n(C(c2ccccc2)c2cc3ccccc3oc2=O)c2ccccc2[n+]1CC(=O)c1ccc2ccccc2c1` (stereo not given), the pIC50 in the test with A549 was 4.80; with SMMC-7721, 4.94; with SW480 [1], 5.22; in the test with MCF7 [2], 5.55; in the test with HL-60, 5.08.

Turning to `O=C(C[n+]1ccn(C(c2ccccc2)c2cc3ccccc3oc2=O)c1)c1ccc2ccccc2c1` (stereo not given), the pIC50 in the test on A549 is < 4.70; with SMMC-7721, < 4.70; in the test with SW480 [1] it was 5.10; in the test on MCF7 [2] it was 5.14; in the test on HL-60, 5.36.

Consider `COc1ccc(C(=O)C[n+]2c(C)n(C(c3ccccc3)c3cc4ccccc4oc3=O)c3ccccc32)cc1` (stereo not given), for which the pIC50 in the test on A549 was 5.07; in the test with SMMC-7721, 5.16; in the test with SW480 [1] it was 5.46; in the test on MCF7 [2] it was 5.92; in the test on HL-60, 5.43.

Consider `O=c1oc2ccccc2cc1C(c1ccccc1)n1cnc2ccccc21` (stereo not given), for which the pIC50 in the test on A549, in the test on SMMC-7721, in the test on SW480 [1], in the test with MCF7 [2] and in the test with HL-60 was < 4.70 in each case.

With `O=C(C[n+]1cn(C(c2ccccc2)c2cc3ccccc3oc2=O)c2ccccc21)c1ccc(-c2ccccc2)cc1.[Br-]` (stereo not given), the “Ratio IC50” value is on record as 4.9 in the test on SW480 [3] and 10.2 in the test with MCF7 [4]. Besides, the pIC50 in the test with A549 was 5.13; in the test with SMMC-7721 it was 5.33; in the test with SW480 [1], 5.79; in the test with MCF7 [2], 6.02; in the test on HL-60, 5.54.

Take `O=C(C[n+]1cn(C(c2ccccc2)c2cc3ccccc3oc2=O)c2ccccc21)c1ccc(C(F)(F)F)cc1` (stereo not given): the pIC50 in the test on A549 is 5.15; with SMMC-7721, 5.21; in the test on SW480 [1], 5.81; in the test on MCF7 [2] it was 5.89; with HL-60 it was 5.35.

On to `O=C(C[n+]1cn(C(c2ccccc2)c2cc3ccccc3oc2=O)c2ccccc21)c1ccc2ccccc2c1` (stereo not given), for which the negative-log IC50 (pIC50) was 5.04 in the test with A549; 5.24 with SMMC-7721; 5.83 in the test on SW480 [1]; 5.89 in the test with MCF7 [2]; 5.38 with HL-60.

As to `O=c1oc2ccccc2cc1C(c1ccccc1)n1ccnc1` (stereo not given), the pIC50 with A549, in the test with SMMC-7721, in the test on SW480 [1], in the test on MCF7 [2] and in the test on HL-60 was < 4.70 throughout.

On to `COc1ccc(C(=O)C[n+]2ccn(C(c3ccccc3)c3cc4ccccc4oc3=O)c2)cc1` (stereo not given), for which the pIC50 in the test with A549, in the test on SMMC-7721, in the test with SW480 [1], in the test with MCF7 [2] and in the test on HL-60 was < 4.70 each time.

Regarding `O=C(C[n+]1cn(C(c2ccccc2)c2cc3ccccc3oc2=O)c2ccccc21)c1ccc(Br)cc1` (stereo not given), the pIC50 is 4.92 with A549; 5.09 in the test on SMMC-7721; 5.78 with SW480 [1]; 5.91 in the test with MCF7 [2]; 5.23 with HL-60.

As to `COc1ccc(C(=O)C[n+]2cn(C(c3ccccc3)c3cc4ccccc4oc3=O)c3cc(C)c(C)cc32)cc1.[Br-]` (stereo not given), the entries for the “Ratio IC50” value in the test on SW480 [3] and in the test on MCF7 [4] were 22.2 and 6.2, respectively. Further, the pIC50 was 5.25 with A549; 5.33 in the test on SMMC-7721; 6.44 in the test on SW480 [1]; 5.80 in the test with MCF7 [2]; 5.81 with HL-60.

Consider `Cc1cc2ncn(C(c3ccccc3)c3cc4ccccc4oc3=O)c2cc1C` (stereo not given), for which the negative logarithm of the IC50 (pIC50) in the test on A549, in the test with SMMC-7721, in the test with SW480 [1], in the test with MCF7 [2] and in the test on HL-60 was < 4.70 throughout.

Turning to `Cc1cc2c(cc1C)[n+](CC(=O)c1ccccc1)cn2C(c1ccccc1)c1cc2ccccc2oc1=O` (stereo not given), the pIC50 with A549 is 4.91; with SMMC-7721, 5.14; with SW480 [1], 5.91; with MCF7 [2], 5.38; in the test with HL-60 it was 5.32.

With `Cc1n(C(c2ccccc2)c2cc3ccccc3oc2=O)c2ccccc2[n+]1CC(=O)c1ccc(Br)cc1` (stereo not given), the negative-log IC50 (pIC50) in the test on A549, in the test with SMMC-7721, in the test on SW480 [1], with MCF7 [2] and with HL-60 was < 4.70 throughout.

Take `Cc1cc2c(cc1C)[n+](CC(=O)c1ccc(C(F)(F)F)cc1)cn2C(c1ccccc1)c1cc2ccccc2oc1=O` (stereo not given): the pIC50 in the test on A549 is 4.93; in the test on SMMC-7721 it was 5.02; in the test with SW480 [1], 5.09; in the test on MCF7 [2], 5.18; with HL-60 it was 5.06.
